# Assay outcomes (PubChem)
# SENP1 inh: blocks the human SENP1 SUMO protease catalytic domain | Q9P0U3 | AID 624204 | recombinant SENP1 catalytic domain, CyPet-SUMO1-YPet FRET cleavage | inhibition, % at 10 µM | 360,000 tested, 0.21% active;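 active = inhibition at least 30% at 10 µM, raw YFP signal under a set limit, fluorescence ratio 0.5 to 1.5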;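 also: 0% = enzyme with DMSO and 100% = no enzyme wells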
# Target sequence (Q9P0U3 419-644 limits assumed): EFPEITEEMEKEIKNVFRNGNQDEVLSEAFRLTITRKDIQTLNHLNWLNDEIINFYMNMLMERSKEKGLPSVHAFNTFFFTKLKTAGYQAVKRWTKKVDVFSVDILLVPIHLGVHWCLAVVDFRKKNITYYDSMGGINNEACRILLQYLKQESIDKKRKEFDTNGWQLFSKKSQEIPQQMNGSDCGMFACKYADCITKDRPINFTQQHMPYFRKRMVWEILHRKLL
#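 Material – human SENP1 catalytic domain · Input – SENP1 enzyme, 20 pM final · Compound dosing – single concentration of 10 µM compound, 0.5% DMSO final · Timing – enzyme reaction for 50 min at room temperature, dark · Measured by – FRET fluorescence in CFP and YFP emission channels · Control set – no-enzyme wells low, DMSO-plus-enzyme wells high control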
# SENP8 block-1: blocks the human protease SENP8. Q96LD8. purified SENP8, Z-RLRGG-aminoluciferin cleavage, luminescence. inhibition, % at 10 µM. 330,000 tested, 1.2% active. AID 2540; in the data active = inhibition above about 50%
# Target sequence (Q96LD8 whole entry, looked up): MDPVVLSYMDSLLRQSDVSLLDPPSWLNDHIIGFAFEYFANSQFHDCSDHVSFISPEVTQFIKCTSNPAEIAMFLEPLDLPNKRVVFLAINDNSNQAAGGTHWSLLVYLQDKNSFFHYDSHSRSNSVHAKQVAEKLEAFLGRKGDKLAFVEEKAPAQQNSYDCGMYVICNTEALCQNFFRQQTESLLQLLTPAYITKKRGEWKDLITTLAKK
# SENP7 block: SENP7 protease inhibition; inhibition, % at 5 µM; AID 434973; recombinant SENP7, Z-RLRGG-aminoluciferin luminescence, 40 min; 330,000 tested, 1.5% active;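 active = inhibition above about 50% at the single test dose, limit read from the data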;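 also: plate controls were DMSO with enzyme for no effect and no enzyme buffer wells for full effect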
# SENP6 inh: SENP6 protease inhibition. Q9GZR1. Recombinant SENP6 catalytic domain, aminoluciferin luminescence. inhibition, % at 10 µM. 330,000 tested, 1.8% active;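 active = inhibition above about 50% at the single tested dose, limit read from the data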;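 also: plate controls were DMSO wells with enzyme for no effect and DMSO wells lacking enzyme for full effect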
# SENP8 block-2: inhibitors of human SENP8 protease | recombinant SENP8, Nedd8 substrate fluorescence | inhibition, % at 20 µM | 360,000 tested, 0.64% active; in the data active = inhibition mostly above about 40%, no sharp cut-off; inactive = mostly below about 27%
# SENP8 conf-1: confirmation of human SENP8 protease inhibitors; Recombinant SENP8, Z-RLRGG-aminoluciferin luminescence, 60 min; inhibition, % at 12.5 µM; shares compounds with SENP7 block; 6,200 tested, 40% active; AID 488912;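 active = mean inhibition across replicates above about 50%, limit read from the data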
# SENP6 conf: human SENP6 inhibition, confirmed | shares compounds with SENP7 block | recombinant SENP6, Z-RLRGG-aminoluciferin luminescence | inhibition, % at 12.5 µM | 6,200 tested, 58% active | AID 488915
# SENP7 conf: human SENP7 inhibition, confirmed; shares compounds with SENP7 block; recombinant SENP7, Z-RLRGG-aminoluciferin luminescence, 40 min; inhibition, % at 12.5 µM; 6,200 tested, 69% active; AID 488917
# Casp3 SENP sel: inhibits human caspase-3 in SENP selectivity test. purified caspase-3, Z-DEVD-aminoluciferin luminescence, 60 min. inhibition, % at 12.5 µM. shares compounds with SENP7 block. 6,200 tested, 60% active. AID 488918;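 active = mean inhibition above about 50%, limit read from the data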;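 also: plate controls were enzyme with DMSO for no effect and wells without caspase-3 for full effect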
# Target sequence (P42574 28-227 limits assumed): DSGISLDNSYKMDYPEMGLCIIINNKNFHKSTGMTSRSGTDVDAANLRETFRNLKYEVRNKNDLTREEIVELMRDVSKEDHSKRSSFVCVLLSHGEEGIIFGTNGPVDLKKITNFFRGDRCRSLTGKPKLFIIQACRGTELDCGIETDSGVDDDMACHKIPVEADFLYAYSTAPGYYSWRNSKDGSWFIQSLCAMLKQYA
# SENP luc ctr: counter-screen for SENP inhibitors: luminescence interference; shares compounds with SENP7 block; Pre-incubated SENP8/Z-RLRGG-aminoluciferin, luciferase luminescence interference; inhibition, % at 12.5 µM; 6,200 tested, 39% active;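 active = mean inhibition above about 50% when retested at one dose, limit read from the data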;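 also: plate controls were DMSO wells with completed reaction for no effect and substrate without enzyme for full effect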
# SENP8 conf-2: confirmation of human SENP8 protease inhibitors. 1,400 tested, 15% active. shares compounds with SENP8 block-2. AID 624319. purified SENP8, Nedd8-AMC/pro-Nedd8 cleavage fluorescence, 30 min. inhibition, % at 25 µM; in the data active = inhibition mostly above about 39%, no sharp cut-off; inactive = mostly below about 34%
# SENP1 conf: confirmation of human SENP1 SUMO protease inhibitors; shares compounds with SENP1 inh; recombinant SENP1, CyPet-SUMO1-YPet FRET cleavage; inhibition, % at 10 µM; 520 tested, 34% active; in the data active = inhibition mostly above about 35%, no sharp cut-off; inactive = mostly below about 32%;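 also: 0% = enzyme with DMSO and 100% = no enzyme control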
# SENP1 kinetic: confirmation of human SENP1 SUMO protease inhibitors, kinetic; shares compounds with SENP1 inh; recombinant SENP1, CyPet-SUMO1-YPet FRET kinetic cleavage; inhibition, % at 10 µM; 520 tested, 26% active; AID 651690; in the data active = inhibition mostly above about 32%, no sharp cut-off; inactive = mostly below about 29%;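 also: 0% = DMSO with enzyme and 100% = no enzyme substrate only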
# Active calls of the source: *; i = inactive; . = no result shown. This is a sample that favours compounds with a hit; in the whole collection about 2.5% have one here.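 The calls were made as follows, unless noted: active = mean inhibition above about 50% in the one-dose retest (limit read from the data); inactive = the rest.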
SMILES,SENP1 inh,SENP8 block-1,SENP7 block,SENP6 inh,SENP8 block-2,SENP8 conf-1,SENP6 conf,SENP7 conf,Casp3 SENP sel,SENP luc ctr,SENP8 conf-2,others
C=CC12CN(C)C3C4COC(CC41)C1(C(=O)Nc4ccccc41)C32 (stereo unspecified),-2,.,.,.,41*,.,.,.,.,.,3,
O=[N+]([O-])c1cc(F)c(N2CCCCC2)cc1Br,2,-4,0,0,40*,.,.,.,.,.,5,
CC1=NN(c2ccccc2)C(=O)C1/C=C1/C(=O)NC(=O)N(c2cc(C)cc(C)c2)C1=O (stereo unspecified),-5,-6,0,-18,28,.,.,.,.,.,.,
CCCCCSc1cc(OC)c(CCN(C)C)cc1OC,1,3,0,53*,21,10,5,8,4,4,.,
COc1ccc(-c2cc(=Nc3cccc(C(=O)O)c3)c3cc(C)ccc3o2)cc1,2,64*,82*,50,-408,10,53*,68*,51*,65*,.,
Cc1ccsc1C(=O)C1CCCN(Cc2cccn2-c2ccccn2)C1 (stereo unspecified),-2,-6,-4,-19,6,.,.,.,.,.,.,
COc1cccc(N=Nc2c(O)[nH]c(=S)[nH]c2=O)c1,12,24,29,49,51*,.,.,.,.,.,22,
CCN(CC(=O)Nc1ccc(C#N)c(Cl)c1)CC(=O)NC1CCS(=O)(=O)C1 (stereo unspecified),0,-9,-8,-12,7,.,.,.,.,.,.,
O=[N+]([O-])c1ccccc1Cl,-1,-13,-8,-26,4,.,.,.,.,.,.,
Nc1c([N+](=O)[O-])cc(F)c(N2CCNCC2)c1Br,2,-2,0,-9,44*,.,.,.,.,.,7,
CCCOC(=O)C1C2CCC(O2)C1C(=O)O (stereo unspecified),1,.,.,.,8,.,.,.,.,.,.,
CCC1(CC)C(=O)NC(=O)N(CCc2ccccn2)C1=O,3,.,.,.,12,.,.,.,.,.,.,
O=c1[nH]c(=S)[nH]c(O)c1N=Nc1ccc(OC(F)F)cc1,8,92*,93*,94*,27,91*,92*,88*,96*,44,.,
C/C=C1/CN2[C@@H]3C4CO[C@@H]3c3c([nH]c5cc(OC)ccc35)[C@@H]2CC14 (stereo partly specified),0,-14,-11,-11,40*,.,.,.,.,.,9,
CCOC(=O)[C@]12Cc3cc(Cl)ccc3[C@H]1N(C1CCCCC1)C(=O)c1ccccc12,-2,.,.,.,5,.,.,.,.,.,.,
CCCCOC(=O)c1ccc(NC(=O)c2c(O)[nH]c(=O)[nH]c2=O)cc1,4,-12,-8,-23,-1,.,.,.,.,.,.,
CCN1CCN(c2cc(N3CCCC3)c([N+](=O)[O-])cc2F)CC1,6,-3,-1,-15,42*,.,.,.,.,.,20,
COCCNC(=O)c1c(N)n(Cc2ccco2)c2nc3ccccc3nc12,-21,0,5,-7,-274,.,.,.,.,.,.,
Cc1nonc1OCCNCCNc1ccc([N+](=O)[O-])c2cccnc12,-36,3,0,1,43*,.,.,.,.,.,20,
O=c1[nH]c(=S)[nH]c(O)c1N=Nc1ccc2c(c1)OCCO2,36*,87*,92*,92*,42*,1,25,55*,64*,-1,6,
CC(C)CCNC(=O)c1c(N)n(CC2CCCO2)c2nc3ccccc3nc12 (stereo unspecified),-19,79*,74*,82*,-258,17,48,35,4,5,.,
COc1ccc(N=Nc2c(O)[nH]c(=S)[nH]c2=O)cc1,48*,66*,66*,76*,21,27,79*,51*,78*,7,.,SENP1 conf=43*;SENP1 kinetic=29
NS(=O)(=O)c1ccc(N=Nc2c(O)[nH]c(=S)[nH]c2=O)cc1,-5,-9,11,33,26,.,.,.,.,.,.,
COc1cc2c(cc1O)[C@@H]1Cc3ccc(OC)c(O)c3CN1CC2,-3,64*,49,74*,80*,10,29,17,6,4,.,
O=C(NC1(C(F)(F)F)Oc2ccc(Cl)cc2O1)N1CCC2(CC1)OCCO2 (stereo unspecified),1,1,7,25,40*,.,.,.,.,.,17,
SMILES,SENP1 inh,SENP8 block-1,SENP7 block,SENP6 inh,SENP8 block-2,SENP8 conf-1,SENP6 conf,SENP7 conf,Casp3 SENP sel,SENP luc ctr,SENP8 conf-2,others
Cc1cc(C(=O)CS(=O)(=O)c2ccccc2)cc(C)c1OC(=O)N(C)C,2,37,45,54*,10,44,41,78*,79*,36,.,
OCCOc1ccccc1,-1,3,-4,-5,46*,.,.,.,.,.,10,
C=CCOC(=O)c1ccccc1N,0,-18,3,-11,-420,.,.,.,.,.,.,
CN(C)C(=O)Oc1ccc(OC(=O)N(C)C)cc1,-1,4,4,-6,7,.,.,.,.,.,.,
CCOC(=O)C1=CC(=C2C(=O)N(CC)C(=S)N(CC)C2=O)c2ccccc2O1,.,-1,9,4,.,.,.,.,.,.,.,
CCOC(=O)C1(CCc2ccccc2)CCN(Cc2ccc3c(c2)OCCO3)CC1,2,-8,9,70*,16,10,1,-4,3,-2,.,
CN1C(=O)C(=Cc2ccc(Sc3ccccc3)o2)C(=O)N(C)C1=S,-2,4,6,-8,8,.,.,.,.,.,.,
O=C(Nc1ccccc1OC(=O)N1CCCCC1)N1CCCCC1,-1,8,2,15,3,.,.,.,.,.,.,
